Active and inactive are the calls of the source. The rule behind the calls is not given here.
Experiments:
[1] = test system: Monocyte; test: Cytotoxicity against human monocytes assessed as reduction in LDH release at 1 to 10 uM after 2 to 24 hrs by CytoTox96 nonradioactive assay; type: cell-based; conditions: dose lower 1 µM, time lower 2 hrs, dose upper 10 µM, time upper 24 hrs
Summary of the method: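 Monocytes at 4 × 10^5/mL in monocyte medium treated 2 or 24 h at 37 °C, 5% CO2, with 0.1% DMSO vehicle. LDH release measured by CytoTox 96 kit, with Triton X-100 (0.8%) defining maximum release.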

[2] = test system: Mus musculus; test: Antiinflammatory activity in zymosan-induced CD-1 mouse peritonitis model assessed as reduction in LTC4 level at 3 mg/kg, po preincubated with compound for 60 mins followed by zymosan addition and measured after 30 mins by ELISA; type: functional, organism-based; conditions: time 90.0 min
Summary of the method: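 Oral dosing at 3 mg/kg in zymosan-induced peritonitis; mice killed 30 min after zymosan; LTC4 in peritoneal exudate measured by ELISA; two-tailed unpaired t-test of log data.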

Compound | Activity [1] | Activity [2]
Cc1c(C)c2c(c(C)c1O)CC[C@@](C)(CCCC(C)CCCC(C)CCCC(C)C(=O)O)O2 (some centres not stated) | Non-Toxic | 
CC(c1cc2ccccc2s1)N(O)C(N)=O (configuration not stated) |  | inactive

Source: ChEMBL document CHEMBL4834471 (J Med Chem, 2021)
